Results of several laboratories.
Each line is one published result; the experiments were not run side by side.
Target: Serine/threonine-protein kinase 4 (STK4, Homo sapiens, UniProt Q13043)
Sequence (Q13043 1-487, as in one of the studies): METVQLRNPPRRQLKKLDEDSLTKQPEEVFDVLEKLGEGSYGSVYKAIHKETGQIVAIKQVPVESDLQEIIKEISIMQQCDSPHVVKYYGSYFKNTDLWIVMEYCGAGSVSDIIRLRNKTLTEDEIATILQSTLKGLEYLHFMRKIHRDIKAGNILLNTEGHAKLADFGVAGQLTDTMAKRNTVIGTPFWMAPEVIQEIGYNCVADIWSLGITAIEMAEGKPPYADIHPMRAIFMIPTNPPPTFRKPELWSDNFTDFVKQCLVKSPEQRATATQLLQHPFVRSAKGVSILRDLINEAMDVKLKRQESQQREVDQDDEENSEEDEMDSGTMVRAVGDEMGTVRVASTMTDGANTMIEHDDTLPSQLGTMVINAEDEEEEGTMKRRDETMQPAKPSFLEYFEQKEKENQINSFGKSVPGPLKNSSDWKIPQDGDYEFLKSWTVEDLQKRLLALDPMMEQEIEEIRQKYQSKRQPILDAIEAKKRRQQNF

SMILES | effect on | action | technique | concentration | endpoint | result
Cn1c2c(Cl)c(Cl)ccc2c2cn[nH]c(=O)c21 | thermal stability |  | DSF | 10 µM | ΔTm | 0.4 °C
Cc1cc(NC(=O)c2cccc3cc(-c4cccc5[nH]nc(N)c45)ccc23)ccc1F | enzyme activity | inhibitor |  | 0.1 µM | activity vs control | 104%
COc1ccc2cc(OCC3(C(=O)O)CN(C(=O)c4ccc(F)cc4)C3)ccc2c1 | cell-free assay |  | competition with immobilised ligand | 1 µM | remaining binding | 100%
Cc1sc(C(=O)NC2COC2)cc1-n1cc(NC(=O)Nc2c(F)cccc2Cl)cn1 | enzyme activity | inhibitor |  | 10 µM | remaining activity | 107%
O=C(Nc1ccc(Oc2ccc(F)cc2)cc1)N1CCc2ncccc2[C@H]1c1ccc(F)cc1 | cell-free assay |  | competition with immobilised ligand | 1 µM | remaining binding | 99%
CC(C)(C)c1nc(-c2cccc(NS(=O)(=O)c3c(F)cccc3F)c2F)c(-c2ccnc(N)n2)s1 | enzyme activity | inhibitor | radiometric | 1 µM | remaining activity | 105%
Cc1nc(C2CCN(C(=O)c3ccc(OC(F)(F)F)cc3N)CC2)c2ncc(N3CCN(C)CC3)cc2n1 | cell-free assay |  | competition with immobilised ligand | 1 µM | remaining binding | 85%
COc1cccc2c(NCc3ccccc3)nc(-n3c(N)nc4ccccc43)nc12 | target engagement in cells | inhibitor | chemoproteomics | 20 mM | inhibition | 6.2%
CN1CCC2(CC1)NC(=O)c1c(c3ccc(Cl)c(Cl)c3n1C)C2C#N (racemic) | thermal stability |  | DSF | 10 µM | ΔTm | 0 °C
Cc1ccc(NC(=O)c2ccc(C)c(C(F)(F)F)c2)cc1C#Cc1nn(C2CCC(O)CC2)c2ncnc(N)c12 (centres unmarked) | cell-free assay |  |  | 10 µM | remaining signal | 109%
Cc1cc(C)c(-n2ccn3nc(-c4cccnc4)cc23)cc1NC(=O)c1cc(C#N)cc(S(F)(F)(F)(F)F)c1 | cell-free assay |  | competition with immobilised ligand | 0.1 µM | remaining binding | 88.5%
COc1cc2ncnc(Nc3ccc(Oc4ccccc4)cc3C)c2cc1OC | enzyme activity | inhibitor |  | 1 µM | inhibition | 1%
Cn1c2c(c3ccccc31)C(C#N)C(C)(C)NC2=O (centres unmarked) | thermal stability |  | DSF | 10 µM | ΔTm | 0.2 °C
O=C(Nc1cnn(-c2csc(C(=O)NC3COC3)c2)c1)Nc1c(F)cccc1Cl | enzyme activity | inhibitor |  | 5 µM | remaining activity | 96.6%
CN1CC(Oc2cnc(C#N)cc2-c2ccn3nc(NC(=O)C4CC4)cc3c2)C1 | enzyme activity | inhibitor |  | 1 µM | inhibition | -5%
Cc1ccc(Nc2nccc(N(C)c3ccc4c(C)n(C)nc4c3)n2)cc1S(N)(=O)=O | enzyme activity | inhibitor |  | 0.3 µM | inhibition | 1%
N#CCCc1ccc2c(c1)-c1[nH]c3ccc([N+](=O)[O-])cc3c1CC(=O)N2 | cell-free assay |  |  | 0.5 µM | remaining signal | 30.9%
CCCCNc1ncc2c(-c3ccc(F)cc3)nn(C[C@H]3CC[C@H](N)CC3)c2n1 | target engagement in cells | inhibitor | chemoproteomics | 20 mM | inhibition | 48.3%
CC1(C)NC(=O)c2[nH]c3c(Cl)c(Cl)ccc3c2C1C#N (centres unmarked) | thermal stability |  | DSF | 10 µM | ΔTm | -0.6 °C
CNC(=O)Nc1ccc2c(c1)CC[C@@]21OC(=O)N(CC(=O)N(Cc2ccc(F)cc2)[C@@H](C)C(F)(F)F)C1=O | cell-free assay |  | competition with immobilised ligand | 1 µM | remaining binding | 100%
COc1cc(Cl)c(C(=O)N[C@@H](CN[C@H]2CC[C@@H](N)CC2)Cc2ccc(C#N)cc2)cc1-c1ccc(CN[C@H](C)c2ccc(C)cc2)o1 | enzyme activity | inhibitor |  | 1 µM | remaining activity | 102%
CNC(=O)c1cc(Oc2ccc(NC(=O)Nc3ccc(Cl)c(C(F)(F)F)c3)cc2)ccn1 | enzyme activity | inhibitor |  | 10 µM | inhibition | 3%
Cc1c(NC(=O)c2cc(C(N)=O)nc3cc(F)ccc23)c(C(F)(F)F)nn1Cc1ccc(C(C)(C)C)cc1 | cell-free assay |  | competition with immobilised ligand | 1 µM | remaining binding | 95%
CCCS(=O)(=O)Nc1ccc(F)c(C(=O)c2c[nH]c3ncc(-c4ccc(Cl)cc4)cc23)c1F | enzyme activity | inhibitor |  | 1 µM | inhibition | < 20%
O=C(Nc1cccnn1)N1CC(C/C=C/c2cncc(Oc3ccc(C(F)(F)F)cn3)n2)C1 | cell-free assay |  | competition with immobilised ligand | 1 µM | remaining binding | 100%
CS(=O)(=O)CCNCc1ccc(-c2ccc3ncnc(Nc4ccc(OCc5cccc(F)c5)c(Cl)c4)c3c2)o1 | cell-free assay |  |  | 0.5 µM | remaining signal | 99.4%
Nc1cnc(N2CCc3cc(S(=O)(=O)Nc4c(F)cc(Cl)cc4F)cc(N4CCCC4=O)c32)nc1 | cell-free assay |  | competition with immobilised ligand | 1 µM | remaining binding | 100%
O=C1NC(=O)c2cc(Nc3ccc(F)cc3)c(Nc3ccc(F)cc3)cc21 | cell-free assay |  |  | 0.5 µM | remaining signal | 101%
Cn1c2c(c3ccc(Cl)c(Cl)c31)C(C#N)C1(CCCC1)NC2=O (centres unmarked) | thermal stability |  | DSF | 10 µM | ΔTm | 0.3 °C
